Only some compounds are listed: those with a hit (about 2.6% of all), similar ones and a draw of the others.
SIRT5 inh = inhibitors of human sirtuin-5 desuccinylase. Purified SirT5, succinyl-peptide AMC, trypsin-coupled fluorescence. inhibition, % at 15 µM. 330,000 tested, 1.1% active; in the data active means inhibition above about 15%
FGF22 binding = FGF22 (human) thermal shift binding | 340,000 tested, 1.5% active | recombinant FGF22 thermal shift, SYPRO orange fluorescence; percent of sucrose octasulfate shift, DMSO zero | activity (Tm shift, normalised), % at 9.99 µM | Q9HCT0;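 active means mean Tm shift, scaled 0 neutral to 100 positive control, at about 1.3% or above, every replicate too, limit read from the data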
CASP6 VEID inh = inhibitors of human caspase-6 | 350,000 tested, 0.53% active | purified caspase-6, Z-VEID-R110 cleavage fluorescence | inhibition, % at 12.5 µM;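 active means mean inhibition across replicates at least about 35%, with every replicate also reaching that limit, limit read from the data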;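 further: 0% = median of neutral control wells and 100% = no fluorescence left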
Target sequence (P55212 24-179 limits assumed): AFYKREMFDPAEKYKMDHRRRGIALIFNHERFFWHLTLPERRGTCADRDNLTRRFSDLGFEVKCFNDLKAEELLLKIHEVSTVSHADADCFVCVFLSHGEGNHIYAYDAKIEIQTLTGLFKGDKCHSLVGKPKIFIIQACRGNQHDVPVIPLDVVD
Target sequence (P55212 194-293 limits assumed): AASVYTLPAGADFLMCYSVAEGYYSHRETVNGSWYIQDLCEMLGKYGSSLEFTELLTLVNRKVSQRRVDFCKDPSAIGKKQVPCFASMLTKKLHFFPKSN
NSD2 inh = inhibitors of human histone methyltransferase NSD2 | O96028 | NSD2 peptide methylation, AlphaScreen, 120 min | inhibition, % at 12.5 µM | 310,000 tested, 0.54% active; in the data active means inhibition above about 50%
UCH37 inh = human UCH37 deubiquitinating enzyme inhibition | inhibition, % (no concentration beside the values) | purified proteasome/UCH37, Ub-AMC cleavage fluorescence | 330,000 tested, 0.33% active | Q9Y5K5;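 active means mean inhibition over replicate wells above about 20%, limit read from the data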;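 further: 0% = compound-free wells with enzyme and 100% = wells lacking proteasome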
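Test system – human UCH37 enzyme supplied as purified proteasome complex · Incubation – 30 min preincubation with enzyme, 25 min cleavage at room temperature · Detection – AMC fluorescence from Ub-AMC cleavage, excitation 355 nm, emission 460 nm · Benchmarks – no-proteasome wells (full inhibition) and compound-free wells (no inhibition)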
Numbers without * were called inactive; nt = no result shown.

SMILES	SIRT5 inh	FGF22 binding	CASP6 VEID inh	NSD2 inh	UCH37 inh
Cc1ccc(S(=O)(=O)Nc2ccccc2C(O)c2ccccc2)cc1 (stereo not drawn)	-3	0	0	-3	2
CCCNC(=O)Nc1ccc2c(c1)OC[C@H](C)N(Cc1ccccc1)C[C@@H](C)[C@@H](OC)CN(C)C2=O	8	0	-1	nt	nt
C[C@H]1CN([C@@H](C)CO)C(=O)Cc2cc(NS(C)(=O)=O)ccc2O[C@H]1CN(C)CC1CC1	3	nt	-1	nt	nt
COc1ccc(NC(=O)CSc2nnc3ccc(-c4cccnc4)nn23)cc1OC	17*	0	-9	-3	1
C[C@H]1CN([C@@H](C)CO)C(=O)CCCn2cc(nn2)CO[C@@H]1CN(C)Cc1ccc(C(F)(F)F)cc1	-1	0	0	nt	nt
CCNC(=O)CSc1nnc(-c2cccs2)o1	18*	0	3	-7	-3
COCCn1c(SCc2ccccc2F)nc2ccccc2c1=O	0	0	-2	-5	-2
S=c1[nH]c2cc(Cl)c3cccnc3c2o1	1	1	51*	5	nt
Cc1cc(F)ccc1S(=O)(=O)Nc1ncnc2sccc12	23*	0	-2	0	4
Cc1oc(-c2ccc(Cl)cc2)nc1CN1CCCC(C(=O)N2CCN(C(=O)c3ccco3)CC2)C1 (stereo not drawn)	0	0	-2	nt	3
COC(=O)[C@@]1(Cc2ccc(F)cc2)[C@H]2c3cc(C(=O)N4CCCC4)n(Cc4cc(F)cc5c4OCOC5)c3C[C@H]2CN1C(=O)c1ccccc1	22*	0	-2	nt	nt
COc1ccc(CCNC(=O)c2cc(=O)[nH]c3ccccc23)cc1	0	0	-1	3	-15
C[C@@H]1CN([C@@H](C)CO)C(=O)Cc2cc(NC(=O)Cc3cn(C)c4ccccc34)ccc2O[C@@H]1CN(C)Cc1ccc(-c2ccccc2)cc1	15*	0	2	nt	nt
COCCCC1CCN(C(=O)C2CCC(=O)N(CCc3ccccc3)C2)CC1 (stereo not drawn)	0	0	1	-2	-1
CO[C@H]1CN(C)C(=O)c2cc(NS(=O)(=O)CC(F)(F)F)ccc2OC[C@H](C)N(C(=O)c2ccc3c(c2)OCO3)C[C@@H]1C	nt	0	-2	nt	nt
C[C@@H]1CCCCO[C@@H](CN(C)S(=O)(=O)c2cccs2)[C@H](C)CN([C@@H](C)CO)C(=O)c2cc(NC(=O)CCCN(C)C)ccc2O1	-4	0	-2	nt	nt
O=C(/C=C/c1ccccc1)NNC1=NS(=O)(=O)c2ccccc21	4	1	1	-11	23*
COc1ccc(CCN(Cc2nc3ccccc3c(=O)[nH]2)C(=O)C2CC2)cc1	0	43*	-1	-5	-3
Oc1ccccc1C=NNC(=S)Nc1ccc(F)cc1	0	0	-1	-2	-1
C[C@@H]1CCCCO[C@H](CN(C)S(=O)(=O)c2cn(C)cn2)[C@@H](C)CN([C@@H](C)CO)C(=O)c2cc(NC(=O)c3ccccc3)ccc2O1	-6	0	1	nt	nt
CNC[C@H]1Oc2cc(C#CCN(C)C)ccc2S(=O)(=O)N([C@H](C)CO)C[C@@H]1C	-2	0	-2	nt	nt
O=C1C(Cl)=C(O)C2(Cl)C(Cl)=C(Cl)C12Cl (stereo not drawn)	6	1.4*	4	-1	3
C#CCCCCCCCCC(=O)NCCCC	2	43*	0	-3	2
Cc1cc(NC(=O)CSc2nnc(C3COc4ccccc4O3)n2N)no1 (stereo not drawn)	-8	43*	7	3	6
CCOc1ccc(NC(=O)NC(C)CC)cc1 (stereo not drawn)	0	43*	0	-2	1
SMILES	SIRT5 inh	FGF22 binding	CASP6 VEID inh	NSD2 inh	UCH37 inh
CCOc1ccccc1NC(=O)C(=O)NN=Cc1cc(Br)ccc1O	nt	nt	nt	nt	4
O=C1C=CC(n2cc(F)c(=O)[nH]c2=O)O1 (stereo not drawn)	1	0	36*	-1	nt
O=C(COC(=O)c1ccc([N+](=O)[O-])o1)Nc1ccc(Br)cc1F	8	0	38*	3	8
C[C@@H]1CN([C@@H](C)CO)C(=O)c2cccc(NS(=O)(=O)c3ccc(Cl)cc3)c2O[C@@H]1CN(C)Cc1ccc(-c2ccccc2)cc1	12	0	nt	nt	nt
CC(=NNC(=S)NC1CCCCC1)c1cccs1	nt	nt	nt	nt	5
NC(=O)CSc1nccn1Cc1ccccc1	-9	43*	-1	0	3

High-throughput results (PubChem BioAssay)
